Results published in ChEMBL document CHEMBL3808328, “Caged xanthones: Potent inhibitors of global predominant MRSA USA300” (Bioorg Med Chem Lett, 2016).
Converted amounts (≈) assume the structure as drawn. The source made the active and inactive calls. No cut-off for these calls is given here.

Key:
Staphylococcus aureus [1] = assay: Antibacterial activity against methicillin-resistant Staphylococcus aureus USA300 SF8300 assessed as zone of inhibition at 30 ug after 18 hrs by disk diffusion method; format: functional; settings: USA300 SF8300, 18 h, read-out: DIZ
How it was run: (§1)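 Disk diffusion on 6 mm paper disks, with methicillin-susceptible S. aureus ATCC 25923 as the control strain alongside MRSA USA300 SF8300. The read-out is the diameter of the complete inhibition zone, averaged over at least three independent experiments and reported with standard errors. A 6 mm zone means no growth inhibition.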

Staphylococcus aureus [2] = assay: Antibacterial activity against methicillin-susceptible Staphylococcus aureus ATCC 25923 assessed as zone of inhibition at 30 ug after 18 hrs by disk diffusion method; format: functional; settings: ATCC 25923, 18 h, read-out: DIZ
How it was run: (§2)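 Disks 6 mm in diameter; a 6 mm zone means no growth inhibition. The diameters of complete-inhibition zones are averaged over at least three independent experiments and reported with standard errors.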

A549 [3] = assay: Cytotoxicity against human A549 cells assessed as reduction in cell viability after 24 to 48 hrs by Presto Blue assay; format: cell-based
HEK293 [4] = assay: Cytotoxicity against human HEK293 cells assessed as reduction in cell viability after 24 to 48 hrs by […] assay
Staphylococcus aureus [5] = assay: Bactericidal activity against methicillin-resistant Staphylococcus aureus USA300 SF8300 after 18 to 20 hrs; format: functional
How it was run: (§3)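 Broth microdilution to find MIC and MBC against MRSA USA300 SF8300. Each compound was serially 2-fold diluted starting from its stock concentration.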

Staphylococcus aureus [6] = assay: Antibacterial activity against methicillin-susceptible Staphylococcus aureus ATCC 29213 assessed as growth inhibition after 18 to 20 hrs by microdilution assay; format: functional
How it was run: (§4)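 Broth microdilution gives both MIC and MBC. Each compound is serially 2-fold diluted starting from its stock concentration.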

Staphylococcus aureus [7] = assay: Effect on methicillin-susceptible Staphylococcus aureus RF122 growth at >= MIC after 2 hrs; format: organism-based
A549 [8] = assay: Cytotoxicity against human A549 cells assessed as change in cell morphology at 12.5 to 25 uM after 10 mins to 2 hrs by microscopic analysis; format: cell-based; settings: a549, 25 µM
Staphylococcus aureus [9] = assay: Bactericidal activity against methicillin-susceptible Staphylococcus aureus ATCC 29213 after 18 to 20 hrs; format: functional; how it was run: as §4
Staphylococcus aureus [10] = assay: Antibacterial activity against methicillin-resistant Staphylococcus aureus USA300 SF8300 assessed as growth inhibition after 18 to 20 hrs by microdilution assay; format: functional; how it was run: as §3
HEK293 [11] = assay: Cytotoxicity against human HEK293 cells assessed as change in cell morphology at 12.5 to 25 uM after 10 mins to 2 hrs by microscopic analysis; format: cell-based; settings: hek293, 25 µM
Staphylococcus aureus [12] = assay: Antibacterial activity against methicillin-susceptible Staphylococcus aureus RF122 infected in A549 cells assessed as inhibition of bacterial invasion after 2 hrs
Staphylococcus aureus [13] = assay: Antibacterial activity against methicillin-susceptible Staphylococcus aureus ATCC 25923 assessed as zone of inhibition at 1 ug after 18 hrs by disk diffusion method; format: functional; settings: ATCC 25923, 18 h, read-out: DIZ; how it was run: as §1
Staphylococcus aureus [14] = assay: Antibacterial activity against methicillin-resistant Staphylococcus aureus USA300 SF8300 assessed as zone of inhibition at 1 ug after 18 hrs by disk diffusion method; format: functional; settings: USA300 SF8300, 18 h, read-out: DIZ; how it was run: as §1
Staphylococcus aureus [15] = assay: Antibacterial activity against methicillin-susceptible Staphylococcus aureus ATCC 25923 assessed as zone of inhibition at 10 ug after 18 hrs by disk diffusion method; format: functional; settings: ATCC 25923, 18 h, read-out: DIZ; how it was run: as §2
Staphylococcus aureus [16] = assay: Antibacterial activity against methicillin-resistant Staphylococcus aureus USA300 SF8300 assessed as zone of inhibition at 10 ug after 18 hrs by disk diffusion method; format: functional; settings: USA300 SF8300, 18 h, read-out: DIZ; how it was run: as §1
A549 [17] = assay: Cytotoxicity against human A549 cells assessed as cells detachment at 12.5 uM after 2 hrs by microscopic analysis; format: cell-based; settings: a549, 2 h
HEK293 [18] = assay: Cytotoxicity against human HEK293 cells assessed as cells detachment at 50 uM after 10 mins by microscopic analysis; format: cell-based; settings: hek293, 10 min
Staphylococcus aureus [19] = assay: Antibacterial activity against methicillin-susceptible Staphylococcus aureus RF122 infected in A549 cells assessed as inhibition of bacterial invasion at 1.5 uM after 1 hr; format: functional, organism-based
How it was run: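 Invasion assay in human epithelial A549 cells infected with S. aureus while the test compound was present. Concentrations were held below those that damage A549 cells. Both non-invading and invading bacteria were then cultured to rule out effects on bacterial growth.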

HEK293 [20] = assay: Cytotoxicity against human HEK293 cells assessed as cells detachment at 12.5 uM after 2 hrs by microscopic analysis; format: cell-based; settings: hek293, 2 h
A549 [21] = assay: Cytotoxicity against human A549 cells assessed as cells detachment at 50 uM after 10 mins by microscopic analysis; format: cell-based; settings: a549, 10 min

SMILES	zone of inhibition at 30 µg/disc (Staphylococcus aureus [1]) [mm]	zone of inhibition at 30 µg/disc (Staphylococcus aureus [2]) [mm]	IC50 (A549 [3]) [µM]	MBC (Staphylococcus aureus [5]) [µM]	MIC (Staphylococcus aureus [6]) [µM]	MBC (Staphylococcus aureus [9]) [µM]	MIC (Staphylococcus aureus [10]) [µM]	other results
CC(C)=CCc1c2c(c(O)c3c1O[C@@]14C(=C[C@H]5CC1C(C)(C)O[C@]4(C/C=C(\C)CO)C5=O)C3=O)C=CC(C)(C)O2	8.57	7.75	2.69	–	–	–	–	IC50 (HEK293 [4]): 0.98 µM
CC(C)=CCC/C(C)=C/Cc1c(O)c(CC=C(C)C)c2c(c1O)C(=O)C1=C[C@H]3CC4C(C)(C)O[C@](CC=C(C)C)(C3=O)[C@]14O2	6	6	–	–	–	–	–	–
CC(C)=CCc1c2c(c(O)c3c1O[C@@]14C(=C[C@H]5CC1C(C)(C)O[C@]4(CC=C(C)C)C5=O)C3=O)C=CC(C)(C)O2	6	6	1.42	–	–	–	–	IC50 (HEK293 [4]): 0.81 µM
CC(C)=CCc1c2c(c(O)c3c1O[C@@]14C(=C[C@H]5CC1C(C)(C)O[C@]4(C/C=C(/C)C(=O)N[C@H](C(=O)O)C(C)C)C5=O)C3=O)C=CC(C)(C)O2	22.2	20	29.8	25 (≈ 16.5 µg/mL)	12.5 (≈ 8.25 µg/mL)	12.5 (≈ 8.25 µg/mL)	25 (≈ 16.5 µg/mL)	Activity (Staphylococcus aureus [7]): Non-toxic; Activity (A549 [8]): Non-toxic; Activity (HEK293 [11]): Non-toxic; IC50 (HEK293 [4]): 21.8 µM; inhibition (Staphylococcus aureus [12]): Dose-dependent effect
CC(C)=CCc1c2c(c(O)c3c1O[C@@]14C(=C[C@H]5CC1C(C)(C)O[C@]4(C/C=C(/C)C(=O)N[C@@H](CCC(N)=O)C(=O)O)C5=O)C3=O)C=CC(C)(C)O2	9.09	7.5	–	–	–	–	–	–
Cc1onc(-c2ccccc2)c1C(=O)N[C@@H]1C(=O)N2[C@@H]1SC(C)(C)[C@@H]2C(=O)O [OXACILLIN]	–	–	–	> 19.9	0.62 (≈ 0.249 µg/mL)	1.25 (≈ 0.502 µg/mL)	> 19.9	zone of inhibition at 1 µg/disc (Staphylococcus aureus [13]): 28.9 mm; zone of inhibition at 1 µg/disc (Staphylococcus aureus [14]): 6 mm
CC(C)=CCc1c2c(c(O)c3c1O[C@@]14C(=C[C@H]5CC1C(C)(C)O[C@]4(C/C=C(/C)C(=O)N[C@@H](Cc1ccccc1)C(=O)O)C5=O)C3=O)C=CC(C)(C)O2	16.3	17.1	12.2	25 (≈ 17.7 µg/mL)	12.5 (≈ 8.85 µg/mL)	12.5 (≈ 8.85 µg/mL)	25 (≈ 17.7 µg/mL)	–
COC(=O)/C(C)=C\C[C@]12OC(C)(C)C3C[C@H](C=C4C(=O)c5c(O)c6c(c(CC=C(C)C)c5O[C@@]431)OC(C)(C)C=C6)C2=O	6	6	–	–	–	–	–	–
CSCC[C@H](NC(=O)/C(C)=C\C[C@]12OC(C)(C)C3C[C@H](C=C4C(=O)c5c(O)c6c(c(CC=C(C)C)c5O[C@@]431)OC(C)(C)C=C6)C2=O)C(=O)O	9.53	7.09	–	–	–	–	–	–
CC[C@H](C)[C@H](NC(=O)/C(C)=C\C[C@]12OC(C)(C)C3C[C@H](C=C4C(=O)c5c(O)c6c(c(CC=C(C)C)c5O[C@@]431)OC(C)(C)C=C6)C2=O)C(=O)O	19.4	15.9	24.5	50 (≈ 33.7 µg/mL)	25 (≈ 16.8 µg/mL)	25 (≈ 16.8 µg/mL)	25 (≈ 16.8 µg/mL)	–
CC(C)=CCc1c2c(c(O)c3c1O[C@@]14C(=C[C@H]5CC1C(C)(C)O[C@]4(C/C=C(/C)C(=O)N[C@@H](CC(C)C)C(=O)O)C5=O)C3=O)C=CC(C)(C)O2	18.3	16.5	15.5	50 (≈ 33.7 µg/mL)	25 (≈ 16.8 µg/mL)	25 (≈ 16.8 µg/mL)	25 (≈ 16.8 µg/mL)	–
CC(C)=CCc1c(O)cc(O)c2c1OC13C(=CC4CC1C(C)(C)O[C@]3(CC=C(C)C)C4=O)C2=O	7.97	7.86	–	> 400	200 (≈ 92.9 µg/mL)	200 (≈ 92.9 µg/mL)	> 400	–
CC(C)=CCc1c2c(c(O)c3c1O[C@@]14C(=C[C@H]5CC1C(C)(C)O[C@]4(C/C=C(/C)C(=O)N1CCC[C@H]1C(=O)O)C5=O)C3=O)C=CC(C)(C)O2	15.9	13.1	21.1	> 100	50 (≈ 32.9 µg/mL)	100 (≈ 65.8 µg/mL)	100 (≈ 65.8 µg/mL)	–
CC1(C)S[C@@H]2[C@H](NC(=O)[C@H](N)c3ccccc3)C(=O)N2[C@H]1C(=O)O [AMPICILLIN]	–	–	–	> 100	1.56 (≈ 0.545 µg/mL)	1.56 (≈ 0.545 µg/mL)	> 100	zone of inhibition at 10 µg/disc (Staphylococcus aureus [15]): 17 mm; zone of inhibition at 10 µg/disc (Staphylococcus aureus [16]): 6 mm
CC(C)=CCC[C@]1(C)C=Cc2c(O)c3c(c(CC=C(C)C)c2O1)O[C@]12C(=C[C@@H]4C[C@H]1C(C)(C)O[C@@]2(C/C=C(/C)C(=O)O)C4=O)C3=O [GAMBOGIC ACID]	17.3	16.6	3.4	50 (≈ 31.4 µg/mL)	12.5 (≈ 7.86 µg/mL)	25 (≈ 15.7 µg/mL)	25 (≈ 15.7 µg/mL)	IC50 (HEK293 [4]): 1.72 µM
CC(C)=CCc1c2c(c(O)c3c1O[C@@]14C(=C[C@H]5CC1C(C)(C)O[C@]4(C/C=C(/C)C(=O)N[C@@H](CCC(=O)O)C(=O)O)C5=O)C3=O)C=CC(C)(C)O2	6	6	–	–	–	–	–	–
CC(C)=CCc1c2c(c(O)c3c1O[C@@]14C(=C[C@H]5CC1C(C)(C)O[C@]4(C/C=C(/C)C(=O)N[C@@H](CO)C(=O)O)C5=O)C3=O)C=CC(C)(C)O2	6.28	6.09	–	–	–	–	–	–
CC(C)=CCc1c2c(c(O)c3c1O[C@@]14C(=C[C@H]5CC1C(C)(C)O[C@]4(C/C=C(/C)C(=O)N[C@@H](CCC(=O)NC(c1ccccc1)(c1ccccc1)c1ccccc1)C(=O)O)C5=O)C3=O)C=CC(C)(C)O2	8.21	6.89	–	–	–	–	–	–
CC(C)=CCc1c(O)cc(O)c2c1OC13C(=CC4(C/C=C/C(C)C)CC1C(C)(C)O[C@]3(CC=C(C)C)C4=O)C2=O	6	6	–	–	–	–	–	–
CC(C)=CCc1c2c(c(O)c3c1O[C@@]14C(=C[C@H]5CC1C(C)(C)O[C@]4(C/C=C(/C)C(=O)O)C5=O)C3=O)C=CC(C)(C)O2	19.5	19.2	3.5	25 (≈ 14 µg/mL)	12.5 (≈ 7.01 µg/mL)	12.5 (≈ 7.01 µg/mL)	12.5 (≈ 7.01 µg/mL)	Activity (A549 [17]): Toxic; Activity (HEK293 [18]): Toxic; inhibition (Staphylococcus aureus [19]): inactive; Activity (HEK293 [20]): Toxic; IC50 (HEK293 [4]): 2.33 µM; Activity (A549 [21]): Toxic
CC(C)=CCc1c2c(c(O)c3c1O[C@@]14C(=C[C@H]5CC1C(C)(C)O[C@]4(C/C=C(/C)C(=O)N[C@@H](CCC(=O)OCc1ccccc1)C(=O)O)C5=O)C3=O)C=CC(C)(C)O2	–	6.53	–	–	–	–	–	–
CC(C)=CCc1c2c(c(O)c3c1O[C@@]14C(C[C@H]5CC1C(C)(C)O[C@]4(C/C=C(\C)C=O)C5=O)C3=O)C=CC(C)(C)O2 (stereo partly specified)	6	6	–	–	–	–	–	–
